According to ChEMBL document CHEMBL1128324, “Synthesis and antitumor activity of 4- and 5-substituted derivatives of isoquinoline-1-carboxaldehyde thiosemicarbazone” (1995):
Values joined by “and” are separate entries in the source; they are usually repeats but may differ in a detail not shown here. Identical values can stand only once.

How the values were obtained:
Assay type in all cases: functional
Bos taurus = species on record: Bos taurus; assay: Effect on rate of glucuronidation of the hydroxyl group by bovine UDP-glucuronyltransferase
How it was run: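 UDP formed during glucuronidation was measured by a coupled enzymatic assay, and the rate was calculated from NADH absorbance using an extinction coefficient of 6.22 × 10^6 cm2 mol-1. Test agents were dissolved in DMSO at final concentrations of 0.5 mM (hydroxyl-substituted pyridines) and 0.1 mM (hydroxyl-substituted isoquinolines). Model compounds lacking the thiosemicarbazone group were used because thiosemicarbazones interfere with the absorbance.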

Mus musculus [1] = species on record: Mus musculus; assay: Survival time of mice(out of 5) bearing L1210 leukemia. Long term survivors are the number of mice that survived for >60 days relative to the total number of treated mice.
How it was run: (§1)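 CD2F1 mice bearing L1210 leukemia, 5-10 per group. Drug was given ip as a suspension twice daily (about 12 h apart) for 6 consecutive days, starting 24 h after tumor implantation. Mean survival counts only mice dying before day 60. Survivors beyond 60 days are scored as long-term. Body-weight change is measured from the start to the end of therapy.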

Mus musculus [2] = species on record: Mus musculus; assay: The compound was tested for antineoplastic activity on the survival time of mice bearing L1210 leukemia. Average survival time includes only those mice that died prior to day 60.; how it was run: as §1
Mus musculus [3] = species on record: Mus musculus; assay: The compound was tested for antineoplastic activity on the survival time of mice bearing L1210 leukemia. Average weight change of mice from onset to termination of therapy.; how it was run: as §1
Mus musculus [4] = species on record: Mus musculus; assay: The compound was tested for antineoplastic activity on the survival time of mice bearing L1210 leukemia.% T/C represents the ratio of the survival time of treated to control mice * 100.
Mus musculus [5] = species on record: Mus musculus; assay: antineoplastic activity on the survival time of mice bearing L1210 leukemia. Average weight change of mice from onset to termination of drug treatment.
How it was run: (§2)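 L1210 leukemia-bearing CD2F1 mice, 5-10 per group, received the drug as an ip suspension once daily for 6 consecutive days, starting 24 h after tumor implantation. %T/C is treated over control survival time ×100. Average weight change is measured from the onset to the termination of treatment.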

Mus musculus [6] = species on record: Mus musculus; assay: antineoplastic activity on the survival time of mice bearing L1210 leukemia.% T/C represents the ratio of the survival time of treated to control mice * 100.; how it was run: as §2
Mus musculus [7] = species on record: Mus musculus; assay: The compound was tested for antineoplastic activity on the survival time of mice bearing L1210 leukemia. Optimum daily dosage of the compound.
Mus musculus [8] = species on record: Mus musculus; assay: antineoplastic activity on the survival time of mice bearing L1210 leukemia. Daily dosage of the compound.; how it was run: as §2

| SMILES | Relative rate (Bos taurus) | Average weight change (Mus musculus [5]) | T/C (Mus musculus [6]) | further results |
| --- | --- | --- | --- | --- |
| Cc1ncc(C)c2c(O)cccc12 | 0.08 |  |  |  |
| N/C(S)=N/N=C/c1ccc(N)cn1 |  | -18% and -2.8% and 0% | 129% and 140% and 138% | Long-term survivors (Mus musculus [1]): 1; Average survival (Mus musculus [2]): 19.2 days; Average weight (Mus musculus [3]): -7.6%; T/C (Mus musculus [4]): 234%; Dose (Mus musculus [7]): 20 mg/kg |
| NCCNc1cnc(/C=N\N=C(\N)S)c2ccccc12 |  | -4.6% and -5% | 145% and 120% and 116% | Dose (Mus musculus [8]): 60 mg/kg and 40 mg/kg and 20 mg/kg |
| Cc1cc(C)c(O)cn1 | 1 |  |  |  |
| Cc1nccc2c(O)cccc12 | 1 |  |  |  |
| Cc1ncccc1O | 0.65 |  |  |  |
| Cc1ccc(O)cn1 | 0.59 |  |  |  |
| Cc1ccnc(C)c1O | 0.81 |  |  |  |
| N/C(S)=N/N=C\c1ncc(N2CCOCC2)c2c(N)cccc12 |  | 2% and 7.3% and 6.8% | 138% and 141% and 149% |  |
| Oc1cccc2cnccc12 | 0.45 |  |  |  |
| CNc1cnc(/C=N\N=C(\N)S)c2ccccc12 |  | 1% and 3% and 8% | 177% and 159% and 179% |  |
| N/C(S)=N/N=C\c1ncc(N)c2ccccc12 |  | 3.2% and 3.6% and 3% | 177% and 174% and 162% | Long-term survivors (Mus musculus [1]): 3; Average survival (Mus musculus [2]): 13.5 days; Average weight (Mus musculus [3]): -7.8%; T/C (Mus musculus [4]): 165%; Dose (Mus musculus [7]): 40 mg/kg |
